The values that follow come from ChEMBL document CHEMBL1123134, “Diterpenoid sweeteners. Synthesis and sensory evaluation of stevioside analogues with improved organoleptic properties” (1985).

Assay type in all cases: functional
Assay [1] is filed under the species Homo sapiens. Nature of the assay: Sensory evaluation was done for sweetness at a concentration of 634 p.p.m. against compound potency calculated on weight basis. The procedure, abridged: (§1)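 Sweetness tasted in solutions held near pH ~7, so carboxylic acids are ionized. Potency is reported two ways: on a weight basis (Pw) and on a molar basis (Pm).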
The species entered for assay [2] is Homo sapiens. In words: Sensory evaluation was done at a concentration of 634 p.p.m. against property of bitterness. The procedure, abridged:
(§2)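 Aqueous sample solutions were tasted at about pH 7, so carboxylic acids were in ionized form.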

The species entered for assay [3] is Homo sapiens. Nature of the assay: Sensory evaluation was done at a concentration of 634 p.p.m. against property of sweetness. The procedure, abridged: as §2
The species entered for assay [4] is Homo sapiens. Nature of the assay: Sensory evaluation was done for sweetness at a concentration of 634 p.p.m. against sample intensity relative to 10% sucrose. The procedure, abridged:
as §1

Assay [5] is filed under the species Homo sapiens. In words: Sensory evaluation was done for sweetness at a concentration of 634 p.p.m. against compound potency calculated on a molar basis. The procedure, abridged: as §1
For assay [6], the species on record is Homo sapiens. In words: Sensory evaluation was done at a concentration of 634 p.p.m. against other properties. The procedure, abridged:
as §2

The species named for assay [7] is Homo sapiens. Nature of the assay: Sensory evaluation was done at a concentration of 250 p.p.m. against other properties. The procedure, abridged: as §2
For assay [8], the species on record is Homo sapiens. Nature of the assay: Sensory evaluation was done at a concentration of 250 p.p.m. against property of bitterness. The procedure, abridged: as §2
Assay [9] is filed under the species Homo sapiens. Nature of the assay: Sensory evaluation was done for sweetness at a concentration of 250 p.p.m. against sample intensity relative to 10% sucrose. The procedure, abridged: as §1
The species named for assay [10] is Homo sapiens. In words: Sensory evaluation was done for sweetness at a concentration of 250 p.p.m. against compound potency calculated on a molar basis. The procedure, abridged:
as §1

The species named for assay [11] is Homo sapiens. Nature of the assay: Sensory evaluation was done for sweetness at a concentration of 250 p.p.m. against compound potency calculated on weight basis. The procedure, abridged:
as §1

Assay [12] is filed under the species Homo sapiens. In words: Sensory evaluation was done at a concentration of 250 p.p.m. against property of sweetness. The procedure, abridged: as §2
Assay [13] is filed under the species Homo sapiens. Nature of the assay: Sensory evaluation was done at a concentration of 100000 p.p.m. against property of bitterness. The procedure, abridged:
as §2

The species entered for assay [14] is Homo sapiens. Nature of the assay: Sensory evaluation was done for sweetness at a concentration of 100000 p.p.m. against compound potency calculated on a molar basis. The procedure, abridged: (§3)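 Solutions were tasted at about pH 7. Sweetness potency was expressed two ways: Pw, calculated on a weight basis, and Pm, calculated on a molar basis.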
The species named for assay [15] is Homo sapiens. In words: Sensory evaluation was done at a concentration of 100000 p.p.m. against other properties. The procedure, abridged:
as §2

Assay [16] is filed under the species Homo sapiens. Nature of the assay: Sensory evaluation was done at a concentration of 100000 p.p.m. against property of sweetness. The procedure, abridged:
as §2

The species entered for assay [17] is Homo sapiens. Nature of the assay: Sensory evaluation was done for sweetness at a concentration of 100000 p.p.m. against compound potency calculated on weight basis. The procedure, abridged: as §3
The species named for assay [18] is Homo sapiens. In words: Sensory evaluation was done for sweetness at a concentration of 100000 p.p.m. against sample intensity relative to 10% sucrose. The procedure, abridged: as §1

As for `C=C1C[C@@]23CC[C@H]4[C@@](C)(CCC[C@@]4(C)C(=O)OCC(=O)O)[C@@H]2CC[C@]1(O[C@@H]1O[C@@H](CO)[C@@H](O)[C@H](O)[C@@H]1O[C@@H]1O[C@@H](CO)[C@@H](O)[C@H](O)[C@@H]1O)C3`, in assay [1], the Pw is listed as 140. Besides, the Sensory evaluation was 19 in assay [2], 80 in [3] and 1 in [6]. In assay [4], this compound returned an Ip of 0.9. For the same compound, the Pm in assay [5] is on record as 310.

In the case of `COc1ccc(CCC(=O)c2c(O)cc(O[C@@H]3O[C@H](CO)[C@@H](O)[C@H](O)[C@H]3O[C@@H]3O[C@@H](C)[C@H](O)[C@@H](O)[C@H]3O)cc2O)cc1O` [NEOHESPERIDIN DIHYDROCHALCONE], the values for the Sensory evaluation in assay [7], in [8] and in assay [12] were 16, 3 and 81, respectively. Further, the Ip in assay [9] was 1.2. For the same compound, the Pm in [10] is given as 860. The Pw in assay [11] is given as 480.

In the case of `OC[C@H]1O[C@@](CO)(O[C@H]2O[C@H](CO)[C@@H](O)[C@H](O)[C@H]2O)[C@@H](O)[C@@H]1O` [SUCROSE], the values for the Sensory evaluation in [13], in [15] and in assay [16] were 0, 0 and 100, respectively. Moreover, the Pm in assay [14] is on record as 1. The Pw in [17] was 1. Also, the Ip in assay [18] was determined as 1.
